High-throughput results from PubChem.
This is a sample that favours compounds with a hit; in the whole collection about 1.5% have one here.
HEK293 NFkB inh: inhibitors of the PMA/ionomycin-induced NF-kB reporter in HEK293 cells; inhibition, % at 3 µM; HEK-293 NF-kB luciferase reporter, luminescence; actives 0.21% (n = 62,000);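 active means inhibition above the mean of all tested compounds plus 3 SD, cut at about 40% in these data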
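Reagent: PMA plus ionomycin mix as NF-kB-activating stimulus. Assay system: NF-kB luciferase reporter HEK-293 cells. Technique: luminescence from luciferase substrate reagent. Incubation: 1 h compound pre-incubation, 16 h PMA/ionomycin at 37 °C. Benchmarks: DMSO only as uninhibited control, 10 µM reference inhibitor as full inhibition. Repeats: tested once.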
PTK2B oligo ant: antagonists of human Pyk2 oligomerization | Q14289 | Q293 cells, Pyk2 FERM NanoBiT luminescence; stronger effect = lower value | z-score (the deposit names both 25 µM and 10 µM) | actives 0.83% (n = 99,000) | AID 1347419;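 active means Z-score of -3 or lower, scaled per plate to the spread of control and sample wells; inactive means z-score above -3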;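 further: negative z-score means lost luminescence so less FERM oligomerization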
HePTP inhibitor: blocks human HePTP tyrosine phosphatase. P35236. recombinant HePTP phosphatase activity, OD absorbance. inhibition, % at 20 µM. actives 0.64% (n = 110,000). AID 521; in the data active means inhibition above about 50%
PLK1 inh: inhibitors of human PLK1 kinase. recombinant PLK1 kinase, TR-FRET peptide phosphorylation. inhibition, % at 10 µM. actives 0.53% (n = 97,000). P53350. AID 619;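 active means inhibition of 50% or more in the single-concentration screen; inactive means inhibition below 50%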
Target sequence (P53350 whole entry, looked up): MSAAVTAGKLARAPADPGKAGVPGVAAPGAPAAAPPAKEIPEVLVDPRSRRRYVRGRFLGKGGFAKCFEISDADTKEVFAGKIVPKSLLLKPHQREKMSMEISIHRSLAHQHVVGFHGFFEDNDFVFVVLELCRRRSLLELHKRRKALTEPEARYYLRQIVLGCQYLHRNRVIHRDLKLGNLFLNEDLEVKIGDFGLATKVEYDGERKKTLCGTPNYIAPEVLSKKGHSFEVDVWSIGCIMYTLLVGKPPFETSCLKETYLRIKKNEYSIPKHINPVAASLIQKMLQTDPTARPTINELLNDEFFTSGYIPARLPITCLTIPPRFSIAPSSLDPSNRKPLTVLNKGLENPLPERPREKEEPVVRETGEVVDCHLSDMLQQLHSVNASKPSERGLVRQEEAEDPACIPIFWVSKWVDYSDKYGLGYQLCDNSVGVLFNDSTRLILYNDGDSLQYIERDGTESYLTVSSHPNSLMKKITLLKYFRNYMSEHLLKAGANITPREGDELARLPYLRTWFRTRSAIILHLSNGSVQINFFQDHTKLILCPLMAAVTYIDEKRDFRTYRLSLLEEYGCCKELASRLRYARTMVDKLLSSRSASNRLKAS
AP complement: orthogonal test for alternative complement pathway inhibitors; Human serum alternative complement pathway, LPS-coated ELISA, C3 deposition; tested in compound mixtures; actives 0.08% (n = 62,000); inhibition, % at 5 µM;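 active means inhibition above 30% in each of the two pooled mixtures holding the compound, so the lower value exceeds 30%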
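Test system: human serum alternative complement pathway, C3 deposition on LPS-coated wells; also added: Plate-bound LPS; doses: 5 µM per compound in ten-compound mixtures; schedule: 1 h at 37 °C; detection: Anti-C3 ELISA, OD 450 nm; evaluation: percent inhibition of C3 deposition onto LPS; repeats: two pool placements per compound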
PLK1 PBD inh: blocks phosphopeptide binding to human Plk1 polo box domain. P53350. Plk1 PBD phosphopeptide binding, fluorescence polarization. inhibition, %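 (tested at about 20 µM)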. actives 0.13% (n = 97,000). AID 693; in the data active means inhibition above about 34%, passing the limit was not always enough
A number is an active result; i = inactive; nt = no result given.

SMILES	HEK293 NFkB inh	PTK2B oligo ant	HePTP inhibitor	PLK1 inh	AP complement	PLK1 PBD inh
CCN(C(=O)c1ccc(C(C)(C)C)cc1)c1nnc(Cn2nnc3ccccc32)s1	40	i	i	i	i	i
O=C(O)[C@@H]1CCCC[C@@H]1C(=O)N1CCc2ccccc2C1CN1C(=O)c2ccccc2C1=O (some centres undefined)	59	i	i	i	i	i
O=C1C=C(NNC(=O)c2ccc(Cl)cc2)CC(c2ccco2)C1 (centres undefined)	nt	nt	i	nt	nt	nt
COc1ccc2cc3cc(C(=O)NCCN4CCN(c5ccccc5F)CC4)oc3nc2c1	i	-3.1	i	i	i	i
O=C(NCc1cccnc1)C(=O)N1CCCC1	nt	nt	i	nt	nt	nt
Cc1ccc(C)n1-c1ccc(C(=O)O)cc1	nt	nt	nt	i	nt	i
CCn1c(SCC(=O)Nc2nc3ccc(C)cc3s2)nc2c(c1=O)SC(C)C2 (centres undefined)	i	-3.56	i	i	i	i
COc1ccccc1-c1nnc(SCC(=O)Nc2nc(-c3ccccc3)cs2)n1C	i	-3.21	i	i	i	i
COc1ccc(CCN2C(=O)c3[nH]nc(-c4ccccc4O)c3C2c2ccccc2)cc1OC (centres undefined)	i	-3.1	i	i	i	i
COc1ccc(OC)c(N(CC(=O)N2CCN(c3ccccc3)CC2)S(=O)(=O)c2ccccc2)c1	nt	nt	i	nt	nt	nt
CC(C)Oc1ccccc1NC(=O)c1ccccc1SCc1ccc(F)cc1	nt	nt	92	nt	nt	nt
COc1ccc2cc3cc(C(=O)Nc4ccccc4N4CCN(C)CC4)oc3nc2c1	i	i	i	i	i	i
COC(=O)c1ccc(/C=C2\SC(=Nc3cccc(Cl)c3C)NC2=O)cc1	nt	nt	i	nt	nt	nt
O=C1N=c2ccccc2=C1c1c(O)n(-c2ccc(Cl)c(Cl)c2)[nH]c1=O	nt	nt	i	nt	nt	nt
CC(C)c1ccc(C2C3=C(CC(C)(C)CC3=O)NC3=C2C(=O)c2ccccc23)cc1 (centres undefined)	nt	-3	nt	i	nt	i
N#Cc1ccc(C(c2nnnn2C2CCCC2)N2CCC(Cc3ccccc3)CC2)cc1 (centres undefined)	nt	i	nt	i	nt	i
COC(=O)c1ccc(CN(c2ccc(C)cc2)S(=O)(=O)c2ccc3c(c2)OCCO3)o1	i	-3.3	i	i	i	i
CCOc1cc(/C=C(\C#N)c2nc3ccccc3[nH]2)cc(I)c1OC	nt	nt	i	nt	nt	nt
CCCOc1ccc(-c2cc(C(=O)NCCCN3CCOCC3)c3ccccc3n2)cc1	nt	nt	103.0	nt	nt	nt
CCCc1c(C)c2c(C)[nH]nc2oc1=O	nt	i	nt	58.1	nt	i
COc1ccc(OCc2cccc(C(=O)O)c2)cc1	94	i	i	nt	i	nt
CC(=O)CSc1nc(N)c(C#N)c(-c2cccs2)c1C#N	nt	i	nt	i	nt	i
Cc1ccc(C)c(S(=O)(=O)n2nnc3ccccc32)c1	nt	nt	i	nt	nt	nt
COC(=O)C1=C(C)NC(=O)/C1=C\c1ccc(OC)cc1	nt	nt	i	nt	nt	nt
COc1ccccc1NC(=O)c1ccc(S(=O)(=O)N2CCOCC2)cc1	i	i	i	i	i	i
SMILES	HEK293 NFkB inh	PTK2B oligo ant	HePTP inhibitor	PLK1 inh	AP complement	PLK1 PBD inh
O=C(NCCN1CCOCC1)c1cc(-c2ccc(Br)cc2)nc2ccccc12	nt	nt	103.9	nt	nt	nt
COCCCN1C(=O)c2[nH]nc(-c3ccccc3O)c2C1c1ccc(Cl)cc1 (centres undefined)	i	i	i	i	i	i
O=C1c2[nH]nc(-c3ccccc3O)c2C(c2ccccc2F)N1Cc1ccco1 (centres undefined)	i	-3.4	i	i	i	i
Cc1onc(-c2ccccc2)c1C(=O)N1CCN(c2ccc([N+](=O)[O-])cc2)CC1	nt	nt	i	nt	nt	nt
COc1ccc(N2C(=O)NC(=O)C(=Cc3ccccc3OCC(=O)O)C2=O)cc1	nt	nt	i	nt	nt	nt
CCCn1c(NC(=O)c2cccc(S(=O)(=O)N3CCCC3)c2)nc2ccccc21	i	-3.85	i	nt	i	nt
N#CCC(=O)N1CCN(C(c2ccccc2)c2ccccc2)CC1	nt	nt	103	nt	nt	nt
CCOc1ccc(OCc2cccc(C(=O)O)c2)cc1	97	i	i	nt	i	nt
C=CCNC(=S)N/N=C/c1ccc(N(C)C)cc1	nt	nt	i	nt	nt	nt
N#CC1=C2Nc3ccccc3N2C(=O)NC1(c1ccccc1)C(F)(F)F (centres undefined)	nt	-3.1	nt	i	nt	i
COc1ccccc1NC(=O)c1cc2cc(Br)ccc2oc1=O	nt	nt	i	nt	nt	nt
CN(C)c1ccc(C2N3CC4(C)CN2CC(C)(C3)C4O)cc1 (centres undefined)	i	nt	i	61.9	i	i
